Drawing on ChEMBL document CHEMBL1131229, “Synthesis, rotamer orientation, and calcium channel modulation activities of alkyl and 2-phenethyl 1,4-dihydro-2,6-dimethyl-3-nitro-4-(3- or 6-substituted-2-pyridyl)-5-pyridinecarboxylates” (J Med Chem, 1998), this text covers EC50 and IC50 for 18 molecules.

For test [1], the species on record is Cavia porcellus. As to the kind of experiment: Calcium channel agonist activity as percent increase in tonic contractile response in guinea pig left atrium. The format is functional. The note with it: Cardiac atrium. Put shortly:
(§1)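 Racemic test compounds on isolated guinea pig left atrium, scored as positive inotropic (contractile) response. Dose-response curves constructed. EC50 (± SEM) taken graphically as the molar concentration producing 50% of the maximum contractile increase; number of experiments reported.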

For test [2], the species on record is Cavia porcellus. The test is described as follows: Percent decrease in tonic contractile response in guinea pig ileal longitudinal smooth muscle. The format is functional. The settings on record: Muscle tissue. The essentials:
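Guinea pig ileum longitudinal smooth muscle, tonic (slow) contraction evoked by carbachol at 1.6 × 10^-7 M (muscarinic, Ca²⁺-dependent). Test compound applied over a dose range. Concentration giving 50% inhibition (IC50 ± SEM, n = 3-18) read graphically from the dose-response curve.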

For test [3], the species on record is Cavia porcellus. As to the kind of experiment: Calcium channel agonist activity as percent increase in tonic contractile response in guinea pig left atrium, Weak antagonist. The format is functional, Cardiac atrium.
The species entered for test [4] is Cavia porcellus. As to the kind of experiment: Calcium channel agonist activity as percent increase in tonic contractile response in guinea pig left atrium, Weak agonist. Format: functional, Cardiac atrium. The essentials: as §1

For the molecule `CC1=NC(C)=C([N+](=O)[O-])C(c2ncccc2C)/C1=C(/O)OC(C)C` (centres undefined), the EC50 in test [1] worked out at 9.97 µM. This molecule had a half-inhibitory concentration (IC50) in test [2] of 2.82 µM.

Consider `CC1=NC(C)=C([N+](=O)[O-])C(c2cccc(-c3ccccc3)n2)/C1=C(/O)OCCc1ccccc1` (centres undefined), for which the half-maximal inhibitory concentration (IC50) in test [2] came out at 8.38 µM.

Turning to `CC1=NC(C)=C([N+](=O)[O-])C(c2ncccc2C)/C1=C(/O)OCCc1ccccc1` (centres undefined), the IC50 in test [2] was found to be 5.43 µM.

`CC1=NC(C)=C([N+](=O)[O-])C(c2ncccc2[N+](=O)[O-])/C1=C(/O)OC(C)C` (centres undefined) registered an IC50 in test [2] of 3.77 µM. For the same molecule, the EC50 result in test [3] is listed as “Partial antagonist”.

For the molecule `CCO/C(O)=C1/C(C)=NC(C)=C([N+](=O)[O-])C1c1cccc(C)n1` (centres undefined), the EC50 in test [1] amounted to 12.3 µM. This molecule registered a half-maximal inhibitory concentration (IC50) in test [2] of 17.2 µM.

`COC(=O)C1=C(C)NC(C)=C(C(=O)OC)C1c1ccccc1[N+](=O)[O-]` [NIFEDIPINE] displayed a half-maximal inhibitory concentration (IC50) in test [2] of 0.014 µM.

In turn, `CC1=NC(C)=C([N+](=O)[O-])C(c2ncccc2Cl)/C1=C(/O)OCCc1ccccc1` (centres undefined) returned an IC50 in test [2] of 5.17 µM.

In test [2], `CC1=NC(C)=C([N+](=O)[O-])C(c2ccccn2)/C1=C(/O)OCCc1ccccc1` (centres undefined) came in with a concentration for half-maximal inhibition (IC50) of 0.639 µM.

With `CC1=NC(C)=C([N+](=O)[O-])C(c2cccc(C)n2)/C1=C(/O)OCCc1ccccc1` (centres undefined), in test [2], 9.98 µM corresponded to half-maximal inhibition (IC50).

Consider `CC1=NC(C)=C([N+](=O)[O-])C(c2cccc(Cl)n2)/C1=C(/O)OCCc1ccccc1` (centres undefined), for which the half-maximal inhibitory concentration (IC50) in test [2] came to 1.51 µM.

For the molecule `CC1=NC(C)=C([N+](=O)[O-])C(c2ncccc2-c2ccccc2)/C1=C(/O)OCCc1ccccc1` (centres undefined), the IC50 in test [2] came out at 3.35 µM.

Take `CC1=NC(C)=C([N+](=O)[O-])C(c2cccc(Cl)n2)/C1=C(/O)OC(C)C` (centres undefined): the EC50 in test [1] was found to be 5.96 µM. In test [2], this molecule registered an IC50 of 16.7 µM.

Turning to `CC1=NC(C)=C([N+](=O)[O-])C(c2cccc(C)n2)/C1=C(/O)OC(C)C` (centres undefined), the half-maximal effective concentration (EC50) in test [1] came to 1.81 µM. Also, the IC50 in test [2] amounted to 25.1 µM.

With `CC1=NC(C)=C([N+](=O)[O-])C(c2ncccc2[N+](=O)[O-])/C1=C(/O)OCCc1ccccc1` (centres undefined), the concentration for half-maximal inhibition (IC50) in test [2] stood at 77.7 µM.

With `CC1=NC(C)=C([N+](=O)[O-])C(c2ncccc2C(F)(F)F)/C1=C(/O)OCCc1ccccc1` (centres undefined), the IC50 in test [2] is greater than 59.8 µM.

`CC1=NC(C)=C([N+](=O)[O-])C(c2cccc(C(F)(F)F)n2)/C1=C(/O)OCCc1ccccc1` (centres undefined) displayed a half-maximal inhibitory concentration (IC50) in test [2] of 1.41 µM.

On to `CC1=NC(C)=C([N+](=O)[O-])C(c2cccc([N+](=O)[O-])n2)/C1=C(/O)OCCc1ccccc1` (centres undefined), for which the IC50 in test [2] was 4.74 µM.

Molecule `CO/C(O)=C1/C(C)=NC(C)=C([N+](=O)[O-])C1c1cccc(C)n1` (centres undefined) displayed a half-maximal inhibitory concentration (IC50) in test [2] of 2.29 µM. In test [4], the EC50 result is “Partial agonist”.

The EC50 is the midpoint of the concentration-response curve. By IC50 is commonly meant the midpoint of a concentration-inhibition curve. High values mean lower potency, low ones higher potency.
